In ChEMBL document CHEMBL1153795, “Aromatic cyclic peroxides and related keto-compounds from the Plakortis sp. component of a sponge consortium” (2009):
≈ marks a conversion by molar mass, not a printed value. Calls of active or inactive are those of the source. The calls are words filed in the database; no cut-off is given here.

How the values were obtained:
[1] = system: Staphylococcus aureus; assay: Antibacterial activity against Staphylococcus aureus after 24 hrs by broth macridilution method; type: functional
Procedure, shortened: (§1)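 Broth macrodilution in LB medium (10 g/L Bactotryptone, 5 g/L Bactoyeast, 10 g/L NaCl, pH 7.5). Inoculum was set to 0.5 McFarland (2 × 10^8 cfu/mL) at 530 nm, then diluted 1:4000 to 50 000 cfu/mL. Tubes held eleven 2-fold dilutions (512–[…] µg/mL final) and were incubated 24 h at 37 °C. MIC90 was taken as the lowest concentration with no visible growth.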

[2] = system: Escherichia coli; assay: Antibacterial activity against Escherichia coli after 24 hrs by broth macridilution method; type: functional, organism-based; procedure, shortened: as §1
[3] = system: Candida albicans; assay: Antifungal activity against Candida albicans after 24 hrs by broth macridilution method; type: functional, organism-based

| Compound | MIC [1] [µg/mL] | Activity [2] | Activity [3] |
| --- | --- | --- | --- |
| CC(CCCCCCCCc1ccccc1)C[C@@]1(C)C[C@@H](C)[C@@](C)(O)OO1 (stereo partly specified) | 64 (≈ 170 µM) | inactive | inactive |
| CC(=O)CC(C)CCCCCCCCc1ccccc1 (stereo unspecified) |  | inactive | inactive |
| CC(=O)CC(C)CCCCCC/C=C/c1ccccc1 (stereo unspecified) |  | inactive | inactive |
| CC(CCCCCC/C=C/c1ccccc1)C[C@@]1(C)C[C@@H](C)[C@@](C)(O)OO1 (stereo partly specified) |  | inactive | inactive |
| COC(=O)C[C@]1(O)OO[C@@](C)(C/C(C)=C/C=C/Cc2ccccc2)C[C@H]1C |  | inactive | inactive |
